Results on 1 compound are retold here after ChEMBL document CHEMBL1153806, “Preclinical efficacy of a carboxylesterase 2-activated prodrug of doxazolidine” (J Med Chem, 2009).

Activity calls are given as the source filed them. The calls are words filed in the database; no cut-off is given here.

As usually defined, the GI50 is the concentration at which growth is held to half of that of the control. Low readings indicate more potent growth inhibition, high ones less potent growth inhibition.

Data set [1] relates to NCI-H1435. Kind of data set: Antitumor activity against human NCI-H1435 cells expressing CES2 gene xenografted in athymic nude mouse assessed as slowing of tumor growth at 4 mg/kg, iv administered as three weekly infusion from day 21 to 56 after tumor implantation. The data set is classed as functional, organism-based. More on the design: dose 4 mg/kg. Put shortly:
(§1)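 Athymic nude females, 4–6 weeks old, given ~2 × 10⁶ H1435 cells s.c. in the left flank on day 0; 10 mice/group. I.v. tail-vein doses (Dox-equivalent mg/kg) in 5% DMSO/95% D5W on days 7, 14 and 21, with all groups retreated on days 56, 63 and 70; vehicle controls. Caliper volume π × short² × long/6. Cube roots analysed with day-7 size as baseline covariate, by period.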
Background: A xenograft is tissue or cells of one species grown in another, often human tumour cells in immunodeficient mice.

The subject of data set [2] is Mus musculus. Briefly: Toxicity in NOD/SCID mouse xenografted with human HepG2 cells expressing CES2 gene assessed as occurrence of diarrhea at 3 mg/kg, iv administered on day 7, 14 and 21 after tumor implantation. The class given is organism-based. As to conditions: in vivo. More on the design: dose 3 mg/kg, route intravenous.
The test system of data set [3] is HepG2. Kind of data set: Antitumor activity against human HepG2 cells expressing CES2 gene xenografted in NOD/SCID mouse assessed as inhibition of tumor growth at 4 to 5 mg/kg, iv administered on day 7, 14 and 21 after tumor implantation. The class given is functional, organism-based. The method, boiled down: (§2)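 NOD/SCID females, 4–6 weeks old, each given ~1.5 × 10⁷ N-Hep G2 cells s.c. in the left flank; 10 mice/group. Dosed i.v. by tail vein on days 7, 14 and 21, in mg/kg Dox-equivalent, from DMSO diluted into D5W (5% DMSO/95% D5W), 100 µL/mouse. Vehicle-only controls. The 3 mg/kg group was redosed at 5 mg/kg on days 45 and 52. Tumor volume (π × short diameter² × long diameter/6) measured weekly.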

Data set [4] deals with Mus musculus. Briefly: Toxicity in athymic nude mouse xenografted with human NCI-H1435 cells expressing CES2 gene assessed as vacuolar damage in ileum administered with six iv injection of 3 to 4 mg/kg by hematoxylin/eosin staining-based microscopy. The data set is classed as organism-based. Also noted: dose 3-4 mg/kg, route intravenous. As to conditions: in vivo. Put shortly: (§3)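 Kidney and ileum taken from the H1435 nude-mouse study (six i.v. injections). Formalin-fixed for 24 h, paraffin-embedded, and cut into 4 µm sections. Sections deparaffinized in xylene, rehydrated through an ethanol series, stained in Harris hematoxylin for 50 s with eosin, then dehydrated and mounted. Morphology assessed by microscopy.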

Data set [5] deals with Mus musculus. Briefly: Toxicity in NOD/SCID mouse xenografted with human HepG2 cells expressing CES2 gene assessed as survival at 4 mg/kg, iv administered on day 7, 14 and 21 after tumor implantation. The data set is classed as organism-based. More on the design: dose 4 mg/kg, route intravenous. As to conditions: in vivo. The method, boiled down:
(§4)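 Female NOD/SCID mice, 4–6 weeks old, 10 per group. About 1.5 × 10⁷ N-Hep G2 cells were injected s.c. into the left flank. Tail-vein i.v. dosing (mg/kg Dox-equivalent weight) was given on days 7, 14 and 21. Vehicle was 5% DMSO/95% D5W, and controls received vehicle only. Body weight was measured weekly over the first 5 weeks. Survival was followed to study end.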

Data set [6] has as its system NCI-H1435. Briefly: Antitumor activity against human NCI-H1435 cells expressing CES2 gene xenografted in athymic nude mouse assessed as reduction in tumor size at 3 to 4 mg/kg, iv administered on day 7, 14 and 21 after tumor implantation. The class given is functional, organism-based. Put shortly: as §1
For data set [7], the system named is HepG2. Kind of data set: Antitumor activity against human HepG2 cells expressing CES2 gene xenografted in NOD/SCID mouse assessed as inhibition of tumor growth at 3 mg/kg, iv administered on day 7, 14 and 21 after tumor implantation. More on the design: dose 3 mg/kg. The data set is classed as functional, organism-based. The method, boiled down: as §2
Data set [8] can be described thus: Metabolic stability in NOD/SCID mouse plasma up to 24 hrs by reverse-phase HPLC analysis. The data set is classed as ADME, cell-free. To be noted: read-out: Stability. Put shortly:
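PPD from a 1 mM DMSO stock diluted 10 µL into 190 µL of plasma (healthy NOD/SCID mouse, or pooled human from 40 donors) at 37 °C; sampled at 0 and 24 h. Samples digested with proteinase K (2 mg/mL) for 4 h at 37 °C, then run on C18 reverse-phase HPLC with a triethylammonium acetate pH 6.0/acetonitrile gradient, detection at 480 nm.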

The test system of data set [9] is NCI60. Briefly: Growth inhibition of human NCI60 cells after 2 days by sulforhodamine B assay. The class given is functional, cell-based. A general note: Sulforhodamine B stains cellular protein and so reports cell mass.
The test system of data set [10] is Mus musculus. Briefly: Toxicity in NOD/SCID mouse xenografted with human HepG2 cells expressing CES2 gene assessed as survival at 5 mg/kg, iv administered on day 7, 14 and 21 after tumor implantation. The data set is classed as organism-based. More on the design: dose 5 mg/kg, route intravenous. As to conditions: in vivo. The method, boiled down: as §4
Data set [11] concerns Mus musculus. Kind of data set: Toxicity in NOD/SCID mouse xenografted with human HepG2 cells expressing CES2 gene at 3 mg/kg, iv administered on day 7, 14 and 21 after tumor implantation. The data set is classed as organism-based. Also noted: dose 3 mg/kg, route intravenous. To be noted: in vivo.
Data set [12] has as its system HepG2. Kind of data set: Antitumor activity against human HepG2 cells expressing CES2 gene xenografted in pentyl PABC-doxazolidine-treated NOD/SCID mouse assessed as slowing of large, rapidly growing tumor growth at 5 mg/kg, iv administered on day 52 after tumor implantation. The data set is classed as functional, organism-based. Also noted: dose 5 mg/kg. Put shortly: as §2

Data set [13] concerns Mus musculus. Briefly: Toxicity in athymic nude mouse xenografted with human NCI-H1435 cells expressing CES2 gene at 3 to 4 mg/kg, iv administered on day 7, 14 and 21 after tumor implantation. The data set is classed as organism-based. Also noted: dose 3-4 mg/kg, route intravenous. To be noted: in vivo.
Data set [14] concerns Mus musculus. Kind of data set: Toxicity in iv dosed athymic nude mouse xenografted with human NCI-H1435 cells expressing CES2 gene assessed as appearance of cytoplasmic lipid droplets in hepatocytes administered as six injection by hematoxylin/eosin staining-based microscopy. The data set is classed as organism-based, Hepatocyte. The method, boiled down: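 Hearts and livers taken from the H1435 nude-mouse study (six i.v. injections) after CO₂/cervical dislocation. Fixed in 10% formalin for 24 h, paraffin-embedded, and cut at 4 µm. Slides deparaffinized in xylene and ethanol, stained with Mayer's hematoxylin for 2 min, blued in 1% ammonium hydroxide, and counterstained with eosin for 30 s. Examined by light microscopy.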

A short description of data set [15]: Toxicity in pentyl PABC-doxazolidine-treated NOD/SCID mouse xenografted with human HepG2 cells expressing CES2 gene assessed as mortality rate at 5 mg/kg, iv administered on day 52 after tumor implantation. The data set is classed as organism-based. More on the design: dose 5 mg/kg, route intravenous. To be noted: in vivo, read-out: Activity. Put shortly: (§5)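 NOD/SCID females carried s.c. left-flank N-Hep G2 xenografts (about 1.5 × 10⁷ cells). They first received i.v. 3 mg/kg Dox-equivalent on days 7, 14 and 21. The same group was then redosed i.v. at 5 mg/kg on days 45 and 52 in 5% DMSO/95% D5W. There were 10 mice per group. Deaths were counted to the end of the study.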

Data set [16] is described as follows: Toxicity in pentyl PABC-doxazolidine-treated NOD/SCID mouse xenografted with human HepG2 cells expressing CES2 gene assessed as mortality rate at 5 mg/kg, iv administered on day 45 after tumor implantation. Also noted: dose 5 mg/kg, route intravenous. To be noted: in vivo, read-out: Activity. The class given is organism-based. The method, boiled down: as §5

Data set [17] relates to Mus musculus. Kind of data set: Toxicity in athymic nude mouse xenografted with human NCI-H1435 cells expressing CES2 gene assessed as vacuolar degeneration of kidney tissue administered with six iv injection of 3 to 4 mg/kg by hematoxylin/eosin staining-based microscopy. Also noted: dose 3-4 mg/kg, route intravenous. The data set is classed as organism-based. As to conditions: in vivo. The method, boiled down: as §3

The subject of data set [18] is NCI-H1435. Kind of data set: Antitumor activity against human NCI-H1435 cells expressing CES2 gene xenografted in pentyl PABC-doxazolidine-pretreated athymic nude mouse assessed as inhibition of tumor growth at 3 to 4 mg/kg, iv administered on day 70 after tumor implantation. The class given is functional, organism-based. The method, boiled down: as §1
Data set [19] deals with NCI-H460. Kind of data set: Cytotoxicity against human H460 cells expressing CES2 gene.

With `CCCCCOC(=O)Nc1ccc(COC(=O)N2CO[C@@H]3[C@H](C)O[C@@H](O[C@H]4C[C@](O)(C(=O)CO)Cc5c(O)c6c(c(O)c54)C(=O)c4c(OC)cccc4C6=O)C[C@@H]32)cc1`, the result in data set [1] and in data set [6] was inactive. For the same compound, the Activity entry in data set [2], in data set [4], in data set [5], in [10], in [11] and in data set [13] was “Non-toxic” each time. Besides, the Activity result is “Dose-dependent effect” in data set [14] and “Non-toxic” in data set [17]. Also, the inhibition entry in [3] and in data set [18] was “Active” each time. The inhibition result in data set [7] was “inactive”. For the same compound, the remaining at 24 h in [8] is 16%. In addition, the “growth inhibition (GI)” value in data set [9] was “Active”. Besides, in [12], the result was Active. Besides, the mortality in [15] and in data set [16] was 60% throughout. In data set [19], the GI50 is 447 nM.
